The test system of assay [1] is Enterococcus faecium. In words: Antibacterial activity against chlorguanide triazine-resistant Streptococcus faecium ATCC 8043 assessed as reduction in growth in presence of 0.002 ug/ml folic acid. The assay is classed as functional, organism-based. The gist of the method:
(§1)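 Folate-requiring strains grown in medium with folic acid, 0.002 µg/ml for S. faecium and 0.001 µg/ml for L. casei; P. cerevisiae given folinic acid, 0.001 µg/ml. Resistant substrains came from serial transfer in rising chlorguanide triazine, and the most resistant were used. Compounds tested up to 1000 µg/ml, or 100 µg/ml when supply was limited. Growth read as Klett turbidity; IC50 is the µM concentration giving 50% growth inhibition.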

The test system of assay [2] is Lacticaseibacillus casei. The assay can be described thus: Antibacterial activity against sensitive Lactobacillus casei ATCC 7469 assessed as reduction in growth in presence of 0.001 ug/ml folic acid. The format is functional, organism-based. The gist of the method:
(§2)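 Folate-requiring strains in the medium of the earlier assay method. Folic acid was 0.002 μg/ml for S. faecium and 0.001 μg/ml for L. casei. Turbidity read on a Klett-Summerson colorimeter. IC50 is the micromolar concentration reducing growth to 50% of control. Top concentration was 1000 μg/ml, or 100 μg/ml if supply was limited.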

For assay [3], the system named is Lacticaseibacillus casei. The assay can be described thus: Antibacterial activity against chlorguanide triazine-resistant Lactobacillus casei ATCC 7469 assessed as reduction in growth in presence of 0.001 ug/ml folic acid. The assay is classed as functional, organism-based. A digest of the protocol: as §1
In assay [4] the test system is Pediococcus. The assay can be described thus: Antibacterial activity against sensitive Pediococcus cerevisiae ATCC 808 assessed as reduction in growth in presence of 0.001 ug/ml folinic acid. The format is functional. A digest of the protocol: (§3)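 P. cerevisiae grown with folinic acid at 0.001 μg/ml in the earlier-described medium. Turbidity read on a Klett-Summerson colorimeter. IC50 is the micromolar concentration reducing growth to 50% of control. Top concentration was 1000 μg/ml, or 100 μg/ml when supply was limited.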

Assay [5] deals with Pediococcus. The assay can be described thus: Antibacterial activity against chlorguanide triazine-resistant Pediococcus cerevisiae ATCC 808 assessed as reduction in growth in presence of 0.001 ug/ml folinic acid. The format is functional. A digest of the protocol: as §1
The subject of assay [6] is Escherichia coli. The assay can be described thus: Antibacterial activity against sensitive Escherichia coli ATCC 10536 assessed as reduction in growth in presence of p-aminobenzoic acid. The format is functional, organism-based. A digest of the protocol: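 Reversal test. Drug inhibition was challenged with PABA in Sahyun et al. medium plus 0.6% acid-hydrolyzed casein. Growth read as turbidity on a Klett-Summerson colorimeter. Scored as reversal or nonreversal of the drug inhibition.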

In assay [7] the test system is Plasmodium berghei. In words: Antimalarial activity against Plasmodium berghei infected in sc dosed mouse assessed as active dose required to increase of 100% in mean survival time. The assay is classed as functional. To be noted: read-out: MED. The gist of the method:
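Mice received a standard blood-induced P. berghei inoculum and were then treated with one subcutaneous dose of compound suspended in peanut oil. The minimum active dose is the lowest dose that raised mean survival time by 100%.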

Assay [8] relates to Plasmodium berghei. In words: Antimalarial activity against Plasmodium berghei infected in sc dosed mouse assessed as dose required to survivors for period of 60 days. The assay is classed as functional. A digest of the protocol:
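Mice infected with a blood-induced P. berghei inoculum were given one subcutaneous dose in peanut oil. Survivors at 60 days counted as cured. The minimum curative dose is the lowest dose that cured any mouse.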

Assay [9] has as its system Enterococcus faecium. In words: Antibacterial activity against sensitive Streptococcus faecium ATCC 8043 assessed as reduction in growth. The format is functional, organism-based. The gist of the method: as §1
Assay [10] has as its system Enterococcus faecium. The assay can be described thus: Antibacterial activity against chlorguanide triazine-resistant Streptococcus faecium ATCC 8043 assessed as reduction in growth. The format is functional, organism-based. The gist of the method: as §1
Assay [11] has as its system Enterococcus faecium. The assay can be described thus: Fold increase in resistance, ratio of IC50 for chlorguanide triazine-resistant Streptococcus faecium ATCC 8043 to IC50 for sensitive Streptococcus faecium ATCC 8043. The format is functional. A digest of the protocol: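 Resistant S. faecium substrain raised by serial transfer in increasing chlorguanide triazine. IC50 (µM, 50% growth inhibition by turbidity) was found for resistant and parent strains in folic acid (0.002 µg/ml) medium. Fold increase taken as IC50 resistant / IC50 sensitive.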

In assay [12] the test system is Lacticaseibacillus casei. The assay can be described thus: Antibacterial activity against sensitive Lactobacillus casei ATCC 7469 assessed as reduction. The format is functional, organism-based. A digest of the protocol:
as §1

Assay [13] deals with Lacticaseibacillus casei. In words: Antibacterial activity against chlorguanide triazine-resistant Lactobacillus casei ATCC 7469 assessed as reduction in growth. The assay is classed as functional, organism-based. The gist of the method: as §1
In assay [14] the test system is Lacticaseibacillus casei. In words: Fold increase in resistance, ratio of IC50 for chlorguanide triazine-resistant Lactobacillus casei ATCC 7469 to IC50 for sensitive Lactobacillus casei ATCC 7469. The assay is classed as functional. The gist of the method:
(§4)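 Resistant substrains were made by serial transfer in rising concentrations of cycloguanil, and the most resistant isolate of each organism was used. Both strains were assayed turbidimetrically under identical conditions. FIR = IC50 of the resistant strain divided by IC50 of the sensitive parent.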

A short description of assay [15]: Antibacterial activity against sensitive Pediococcus cerevisiae ATCC 808 assessed as reduction. The format is functional. The gist of the method: as §3
The nature of assay [16]: Antibacterial activity against chlorguanide triazine-resistant Pediococcus cerevisiae ATCC 808 assessed as reduction in growth. The assay is classed as functional. A digest of the protocol:
as §1

The subject of assay [17] is Pediococcus. In words: Fold increase in resistance, ratio of IC50 for chlorguanide triazine-resistant Pediococcus cerevisiae ATCC 808 to IC50 for sensitive Pediococcus cerevisiae ATCC 808. The format is functional. A digest of the protocol:
as §4

The test system of assay [18] is Escherichia coli. The assay can be described thus: Antibacterial activity against sensitive Escherichia coli ATCC 10536 assessed as reduction in growth. The format is functional, organism-based. A digest of the protocol: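 Growth inhibition in Sahyun et al. medium plus 0.6% acid-hydrolyzed casein. Growth read as turbidity on a Klett-Summerson photoelectric colorimeter. IC50 is the micromolar concentration giving 50% growth inhibition. Top concentration was 1000 μg/ml, or 100 μg/ml when compound was limited.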

Assay [19] has as its system Enterococcus faecium. In words: Antibacterial activity against sensitive Streptococcus faecium ATCC 8043 assessed as reduction in growth in presence of 0.002 ug/ml folic acid. The format is functional, organism-based. The gist of the method: as §2

From ChEMBL document CHEMBL3272032, “Antifolate studies. Activities of 40 potential antimalarial compounds against sensitive and chlorguanide triazine resistant strains of folate-requiring bacteria and Escherichia coli” (J Med Chem, 1977) come the findings set out here.

Activity calls are given as the source filed them. The rule behind the calls is not given here.

As a reminder, the IC50 is the point on the concentration scale where inhibition reaches its midpoint. For the compound `CCCCN(CCCC)CC(O)c1cc(-c2ccc(Cl)c(Cl)c2)nc2c(Cl)cc(Cl)cc12` (configuration not stated), the inhibition entry in assay [1], in [2], in assay [3], in [4], in [5] and in [6] was “Active” in each case. For the same compound, the inhibition result in assay [19] was “Active”. In addition, the minimal effective dose in assay [7] stood at 5 mg/kg. The MCD in [8] is 20 mg/kg. The concentration for half-maximal inhibition (IC50) in assay [9] is 327000 nM; in [10], 572000 nM; in assay [12], 170000 nM; in assay [13], 250000 nM; in [15] it was 290000 nM; in assay [16] it was 354000 nM. Moreover, the IC50 in [18] was determined as 182000 nM. Also, the “Ratio IC50” value is recorded as 2 in assay [11], 2 in [14] and 1 in assay [17].
For the compound `COc1cc(Cc2cnc(N)nc2N)cc(OC)c1OC` [TRIMETHOPRIM], the inhibition result in assay [1], in assay [2], in [3], in assay [4], in assay [5] and in assay [19] was “inactive” in each case. Further, the inhibition result in assay [6] is “Active”. For the same compound, in assay [7], the minimal effective dose is more than 640 mg/kg. In addition, the MCD in assay [8] was more than 640 mg/kg. The IC50 in assay [9] turned out to be 80 nM; in [10], 1200 nM; in assay [12], 190 nM; in assay [13] it was 17 nM; in assay [15] it was 11700 nM; in assay [16], 67500 nM. In assay [18], the IC50 was 400 nM. The “Ratio IC50” value in assay [11] is 15; in assay [14], 0.09; in [17] it was 6.
Consider `CN(Cc1cnc2nc(N)nc(N)c2n1)c1ccc(C(=O)N[C@@H](CCC(=O)O)C(=O)O)cc1` [METHOTREXATE], for which the inhibition entry in assay [1], in assay [2], in [3], in assay [6] and in assay [19] was “Active” each time. The inhibition entry in assay [4] and in assay [5] was “inactive” in each case. In addition, the minimal effective dose in assay [7] is more than 640 mg/kg. In addition, in assay [8], the MCD is more than 640 mg/kg. In addition, the IC50 in assay [9] came to 2 nM; in assay [10], 10 nM; in assay [12] it was 0.06 nM; in [13], 0.01 nM; in assay [15] it was 400 nM; in assay [16], 1500 nM. Further, in assay [18], the IC50 is 143000 nM. Also, the “Ratio IC50” value in assay [11] stood at 5; in assay [14], 0.17; in assay [17], 4.
As to `Nc1nc(N)c2cc(SCc3ccc(Cl)cc3)ccc2n1`, the inhibition result in assay [1], in assay [2], in assay [3], in [4], in assay [5] and in [19] was “inactive” throughout. Besides, the inhibition result in assay [6] is “Active”. Also, the minimal effective dose in assay [7] stood at 320 mg/kg. The MCD in assay [8] worked out at 640 mg/kg. Also, the IC50 in assay [9] was 40 nM; in [10], 1000 nM; in assay [12], 200 nM; in [13] it was 40 nM; in assay [15] it was 50 nM; in [16], 1400 nM. Moreover, the IC50 in assay [18] was found to be 2900 nM. Moreover, the “Ratio IC50” value is given as 25 in [11], 0.2 in assay [14] and 28 in assay [17].
`Nc1nc(N)c2cc(Sc3ccc(Cl)cc3)ccc2n1`: the inhibition entry in assay [1], in [2], in assay [3], in assay [4], in assay [5] and in assay [19] was “inactive” throughout. Further, the inhibition result in assay [6] was “Active”. Further, the minimal effective dose in assay [7] amounted to 5 mg/kg. Besides, the MCD in assay [8] was 40 mg/kg. Further, the half-inhibitory concentration (IC50) worked out at 1 nM in [9]; 180 nM in assay [10]; 28 nM in [12]; 10 nM in [13]; 28 nM in [15]; 400 nM in assay [16]. Besides, in assay [18], the IC50 is 400 nM. Moreover, the “Ratio IC50” value in [11] stood at 180; in assay [14] it was 0.36; in [17], 14.3.
`CC(C)c1nc2nc(N)nc(N)c2nc1C(C)C`: the inhibition result in assay [1], in assay [2], in assay [3], in [4], in assay [5] and in [19] was “inactive” each time. For the same compound, the inhibition entry in [6] is “Active”. The minimal effective dose in assay [7] came to 640 mg/kg. Further, the MCD in assay [8] came out at 640 mg/kg. Further, the IC50 in assay [9] was determined as 5 nM; in assay [10] it was 300 nM; in assay [12], 3200 nM; in assay [13] it was 500 nM; in assay [15], 70 nM; in assay [16], 500 nM. The IC50 in [18] was 8100 nM. The “Ratio IC50” value in assay [11] is 60; in [14], 0.16; in assay [17], 7.
Turning to `CC1(C)N=C(N)N=C(N)N1OCCCOc1cc(Cl)c(Cl)cc1Cl`, the inhibition entry in [1], in assay [2], in assay [3], in assay [4], in assay [5] and in [19] was “inactive” throughout. The inhibition entry in assay [6] was “Active”. Further, the minimal effective dose in [7] was found to be 20 mg/kg. For the same compound, the MCD in [8] was 160 mg/kg. Further, the IC50 in assay [9] stood at 0.1 nM; in assay [10], 19 nM; in assay [12] it was 21 nM; in assay [13] it was 400 nM; in assay [15], 3 nM; in [16] it was 800 nM. For the same compound, in assay [18], the IC50 was found to be 1700 nM. The entries for the “Ratio IC50” value in assay [11], in [14] and in [17] were 190, 19 and 267, respectively.
For the compound `Nc1ncc(Cc2ccc3c(c2)OCO3)c(N)n1`, the inhibition result in [1], in assay [2], in [3], in [4], in assay [5] and in assay [19] was “inactive” in each case. Also, in [6], the inhibition result is “Active”. In assay [7], the minimal effective dose was found to be 640 mg/kg. In addition, the MCD in assay [8] is 640 mg/kg. In addition, the IC50 in [9] was 250 nM; in assay [10], 24200 nM; in assay [12] it was 940 nM; in [13] it was 250 nM; in [15], 12300 nM; in [16], 90100 nM. For the same compound, the IC50 in [18] amounted to 45000 nM. The “Ratio IC50” value amounted to 96.8 in assay [11], 0.27 in assay [14] and 7.3 in assay [17].
